{"source": "ChEMBL document CHEMBL1145003", "about": "“Design and synthesis of highly potent benzodiazepine gamma-secretase inhibitors: preparation of (2S,3R)-3-(3,4-difluorophenyl)-2-(4-fluorophenyl)-4- hydroxy-N-((3S)-1-methyl-2-oxo-5- phenyl-2,3-dihydro-1H-benzo[e][1,4]-diazepin-3-yl)butyramide by use of an asymmetric Ireland-Claisen rearrangement” (J Med Chem, 2003)", "data": [{"test": "Inhibitory activity against human gamma-secretase in SH-SY5Y neuroblastoma cells", "format": "cell-based", "outline": "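Whole-cell assay in SH-SY5Y neuroblastoma cells overexpressing exogenous substrate A4CTF, cleaved by endogenous human γ-secretase. IC50 determined over 0.3 nM to 10 µM; values are the mean of at least three determinations, reported with SD.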", "units": {"IC50": "nM"}, "values": [{"smiles": "CN1C(=O)[C@@H](NC(=O)[C@H](c2ccc(F)cc2)[C@@H](O)c2ccc(F)c(F)c2)N=C(c2ccccc2)c2ccccc21", "IC50": 9.6}, {"smiles": "CC(C(=O)N[C@H]1N=C(c2ccccc2)c2ccccc2N(C)C1=O)/C(=N/O)c1ccc(Cl)c(Cl)c1", "note": "(stereo not given in full)", "IC50": 35}, {"smiles": "C[C@@H](C(=O)N[C@H]1N=C(c2ccccc2)c2ccccc2N(C)C1=O)[C@@H](O)c1ccc(Cl)c(Cl)c1", "IC50": 880}, {"smiles": "CC(C(=O)N[C@H]1N=C(c2ccccc2)c2ccccc2N(C)C1=O)C(=O)c1ccc(Cl)c(Cl)c1", "note": "(stereo not given in full)", "IC50": 930}, {"smiles": "CN1C(=O)[C@@H](NC(=O)[C@@H](c2ccc(F)cc2)C(O)c2ccc(Cl)c(Cl)c2)N=C(c2ccccc2)c2ccccc21", "note": "(stereo not given in full)", "IC50": 1.2}, {"smiles": "CC(C(=O)N[C@H]1N=C(c2ccccc2)c2ccccc2N(C)C1=O)C(CO)c1ccc(F)c(F)c1", "note": "(stereo not given in full)", "IC50": 6.9}, {"smiles": "CN1C(=O)[C@@H](NC(=O)[C@@H](c2ccc(F)cc2)[C@H](CBr)c2ccc(F)c(F)c2)N=C(c2ccccc2)c2ccccc21", "IC50": 6.7}, {"smiles": "CN1C(=O)[C@@H](NC(=O)[C@@H](c2ccc(F)cc2)C(O)c2ccc(F)c(F)c2)N=C(c2ccccc2)c2ccccc21", "note": "(stereo not given in full)", "IC50": 0.8}, {"smiles": "O=C1Nc2ccccc2N(c2ccccc2)C[C@@H]1NC(=O)[C@@H](c1ccc(F)cc1)[C@H](CO)c1ccc(F)c(F)c1", "IC50": 0.07}, {"smiles": "CN1C(=O)[C@@H](NC(=O)[C@@H](Cc2ccc(Cl)c(Cl)c2)c2ccc(F)cc2)N=C(c2ccccc2)c2ccccc21", "IC50": 15}, {"smiles": "CO[C@H](c1ccc(Cl)c(Cl)c1)[C@H](C)C(=O)N[C@H]1N=C(c2ccccc2)c2ccccc2N(C)C1=O", "IC50": 59}, {"smiles": "C[C@@H](C(=O)N[C@H]1N=C(c2ccccc2)c2ccccc2N(C)C1=O)[C@H](O)c1ccc(Cl)c(Cl)c1", "IC50": 1340}, {"smiles": "CO/N=C(\\c1ccc(Cl)c(Cl)c1)C(C)C(=O)N[C@H]1N=C(c2ccccc2)c2ccccc2N(C)C1=O", "note": "(stereo not given in full)", "IC50": "> 10000"}, {"smiles": "CN1C(=O)[C@@H](NC(=O)[C@H](c2ccc(F)cc2)[C@@H](O)c2ccc(Cl)c(Cl)c2)N=C(c2ccccc2)c2ccccc21", "IC50": 67}, {"smiles": "C[C@H](Cc1ccc(Cl)c(Cl)c1)C(=O)N[C@H]1N=C(c2ccccc2)c2ccccc2N(C)C1=O", "IC50": 320}, {"smiles": "CN1C(=O)[C@@H](NC(=O)[C@@H](c2ccc(F)cc2)[C@H](CO)c2ccc(F)c(F)c2)N=C(c2ccccc2)c2ccccc21", "IC50": 0.07}, {"smiles": "C[C@H](C(=O)N[C@H]1N=C(c2ccccc2)c2ccccc2N(C)C1=O)[C@H](OCC(N)=O)c1ccc(Cl)c(Cl)c1", "IC50": 4750}, {"smiles": "C[C@H](C(=O)N[C@H]1N=C(c2ccccc2)c2ccccc2N(C)C1=O)[C@H](OS(N)(=O)=O)c1ccc(Cl)c(Cl)c1", "IC50": 450}, {"smiles": "C[C@H](C(=O)N[C@H]1N=C(c2ccccc2)c2ccccc2N(C)C1=O)[C@@H](O)c1ccc(Cl)c(Cl)c1", "IC50": 380}, {"smiles": "C[C@H](C(=O)N[C@H]1N=C(c2ccccc2)c2ccccc2N(C)C1=O)[C@H](OC(N)=O)c1ccc(Cl)c(Cl)c1", "IC50": 2450}, {"smiles": "CC[C@H](c1ccc(F)c(F)c1)[C@@H](C(=O)N[C@H]1N=C(c2ccccc2)c2ccccc2N(C)C1=O)c1ccc(F)cc1", "IC50": 212}, {"smiles": "C=C[C@H](c1ccc(F)c(F)c1)[C@@H](C(=O)N[C@H]1N=C(c2ccccc2)c2ccccc2N(C)C1=O)c1ccc(F)cc1", "IC50": 100}, {"smiles": "C[C@H](C(=O)N[C@H]1N=C(c2ccccc2)c2ccccc2N(C)C1=O)[C@H](O)c1ccc(Cl)c(Cl)c1", "IC50": 19}, {"smiles": "O=C1Nc2ccccc2C(c2ccccc2)=N[C@@H]1NC(=O)[C@@H](c1ccc(F)cc1)[C@H](CO)c1ccc(F)c(F)c1", "IC50": 0.06}, {"smiles": "O=C1Nc2ccccc2C(c2ccccc2)=N[C@@H]1NC(=O)[C@@H](c1ccc(F)cc1)[C@H](CCO)c1ccc(F)c(F)c1", "IC50": 35}]}]}
